Activity calls are given as the source filed them.
What was measured:
Cannabinoid receptor 1 = Cannabinoid receptor 1 (Homo sapiens, UniProt P21554); experiment: Displacement of [3H]CP55940 from recombinant human CB1R expressed in CHO cell membranes incubated for 90 mins; parameters: species or system Membrane
[1] = target: T1, Monoacylglycerol lipase ABHD6 (Homo sapiens, UniProt Q9BV23); experiment: Inhibition of human ABHD6 expressed in HEK293 cells using 2-OG as substrate preincubated for 30 mins followed by substrate addition and measured after 5 mins by liquid scintillation spectroscopy; assay type: cell-based
T1 sequence (Q9BV23 whole entry): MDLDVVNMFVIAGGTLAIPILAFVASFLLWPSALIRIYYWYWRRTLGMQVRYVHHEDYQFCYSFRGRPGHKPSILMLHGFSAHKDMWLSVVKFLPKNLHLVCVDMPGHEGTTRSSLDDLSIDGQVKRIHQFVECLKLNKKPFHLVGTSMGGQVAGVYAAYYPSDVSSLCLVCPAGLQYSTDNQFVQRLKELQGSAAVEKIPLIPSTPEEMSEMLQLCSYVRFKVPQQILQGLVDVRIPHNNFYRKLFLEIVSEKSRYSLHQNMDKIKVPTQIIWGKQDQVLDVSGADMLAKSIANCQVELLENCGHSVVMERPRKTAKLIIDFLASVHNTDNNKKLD
Outline: (§1)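 Homogenates (40 µg) from HEK293 stably expressing hABHD6 or hABHD12 pre-incubated with compound 30 min at 37 °C in […], 0.1% BSA, pH 7.6; then 10 μM 2-OG for 5 min at 37 °C. Aqueous phase tritium counted after CHCl3:MeOH stop; no-enzyme blanks and non-transfected HEK293 hydrolysis subtracted. Controls WWL70 10 μM, THL 20 μM.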

Mus musculus [2] = experiment: In vivo agonist activity at CB1R in BALB/c mouse assessed as reduction in spontaneous locomotion at 5 mg/kg, ip measured after 1 hr by rotarod test; assay type: functional, organism-based
Outline: (§2)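 BALB/c mice given 5 mg/kg i.p. in DMSO (20 µL), tested 1 h later. Rectal temperature change from basal; catalepsy by bar test (4 cm bar, 120 s cut-off); locomotion by rotarod latency to fall at 4 rpm (120 s cut-off, 3 trials); analgesia by hot plate at 54-56 °C, first paw lick or shake. n = 5-20 per group.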

Mus musculus [3] = experiment: In vivo agonist activity at CB1R in BALB/c mouse assessed as induction of analgesia at 5 mg/kg, ip measured after 1 hr by hotplate test; assay type: functional, organism-based; outline: as §2
Monoglyceride lipase = target: T2, Monoglyceride lipase (Homo sapiens, UniProt Q99685); experiment: Inhibition of MAGL in human U937 cells using [glycerol-1,2,3-3H]2-OG as substrate preincubated for 15 mins followed by substrate addition and measured after 15 mins by liquid scintillation spectroscopy; assay type: cell-based, U-937
T2 sequence (Q99685 whole entry): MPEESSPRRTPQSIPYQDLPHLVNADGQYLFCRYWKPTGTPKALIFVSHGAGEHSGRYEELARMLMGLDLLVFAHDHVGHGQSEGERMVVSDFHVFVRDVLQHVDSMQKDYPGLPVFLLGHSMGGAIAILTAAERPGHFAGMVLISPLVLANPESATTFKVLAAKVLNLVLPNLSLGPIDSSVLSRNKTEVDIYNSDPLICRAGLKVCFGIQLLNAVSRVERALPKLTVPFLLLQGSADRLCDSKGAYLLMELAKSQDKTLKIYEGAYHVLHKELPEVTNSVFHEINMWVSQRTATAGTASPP
Outline: (§3)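 Intact U937 cells, 10^6 per condition, pre-incubated with compound 15 min at 37 °C with shaking (screen at 10 μM; full curves for hits). Substrate: 1 μM AEA with 1 nM [3H]AEA (FAAH) or 10 μM 2-OG with 5 nM [3H]2-OG (MAGL), 15 min at 37 °C. Stopped with CHCl3:MeOH 1:1, aqueous tritium counted; mean ± SD, ≥3 experiments in triplicate.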

[4] = target: T3, Fatty-acid amide hydrolase 1 (Homo sapiens, UniProt O00519); experiment: Inhibition of FAAH in human U937 cells using [ethanolamine-1-3H]AEA as substrate preincubated for 15 mins followed by substrate addition and measured after 15 mins by liquid scintillation spectroscopy; assay type: cell-based, U-937; outline: as §3
T3 sequence (O00519 whole entry): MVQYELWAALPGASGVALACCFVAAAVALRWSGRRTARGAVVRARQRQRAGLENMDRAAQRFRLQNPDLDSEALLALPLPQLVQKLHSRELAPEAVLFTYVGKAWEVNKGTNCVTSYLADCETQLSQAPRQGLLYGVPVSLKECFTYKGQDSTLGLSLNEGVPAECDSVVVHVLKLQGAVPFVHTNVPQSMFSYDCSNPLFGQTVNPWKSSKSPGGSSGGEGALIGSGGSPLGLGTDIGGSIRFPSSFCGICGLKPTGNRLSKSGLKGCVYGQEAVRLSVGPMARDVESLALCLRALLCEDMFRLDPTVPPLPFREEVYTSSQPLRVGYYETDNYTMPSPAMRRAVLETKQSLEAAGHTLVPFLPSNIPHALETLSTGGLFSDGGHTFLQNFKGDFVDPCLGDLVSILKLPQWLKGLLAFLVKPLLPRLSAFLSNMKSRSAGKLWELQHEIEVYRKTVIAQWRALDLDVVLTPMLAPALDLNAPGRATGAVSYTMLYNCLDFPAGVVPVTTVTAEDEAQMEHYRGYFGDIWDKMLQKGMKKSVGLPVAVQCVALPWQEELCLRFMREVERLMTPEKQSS

Cannabinoid receptor 2 = Cannabinoid receptor 2 (Homo sapiens, UniProt P34972); experiment: Displacement of [3H]CP55940 from recombinant human CB2R expressed in CHO cell membranes incubated for 90 mins; parameters: species or system Membrane
Mus musculus [5] = experiment: In vivo agonist activity at CB1R in BALB/c mouse assessed as reduction in body temperature at 5 mg/kg, ip measured after 1 hr by tetrad test; assay type: functional, organism-based; outline: as §2
Mus musculus [6] = experiment: In vivo agonist activity at CB1R in BALB/c mouse assessed as catalpesy-like behaviour by measuring increase in immobility time at 5 mg/kg, ip measured after 1 hr by bar test; assay type: functional, organism-based; outline: as §2
[7] = target: T4, Lysophosphatidylserine lipase ABHD12 (Homo sapiens, UniProt Q8N2K0); experiment: Inhibition of human ABHD12 expressed in HEK293 cells using 2-OG as substrate preincubated for 30 mins followed by substrate addition and measured after 5 mins by liquid scintillation spectroscopy; assay type: cell-based; outline: as §1
T4 sequence (Q8N2K0 whole entry): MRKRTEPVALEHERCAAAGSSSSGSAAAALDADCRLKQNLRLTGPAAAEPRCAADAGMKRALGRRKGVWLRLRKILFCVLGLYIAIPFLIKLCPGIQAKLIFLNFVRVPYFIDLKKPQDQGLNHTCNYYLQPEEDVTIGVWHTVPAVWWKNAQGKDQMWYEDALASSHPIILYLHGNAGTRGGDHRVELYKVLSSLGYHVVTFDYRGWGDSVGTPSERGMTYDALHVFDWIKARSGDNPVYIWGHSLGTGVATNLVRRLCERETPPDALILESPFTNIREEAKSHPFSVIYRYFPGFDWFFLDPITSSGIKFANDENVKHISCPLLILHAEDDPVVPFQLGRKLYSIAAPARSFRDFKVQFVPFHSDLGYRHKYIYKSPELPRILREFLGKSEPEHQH

Sequence of Cannabinoid receptor 2 (P34972 whole entry): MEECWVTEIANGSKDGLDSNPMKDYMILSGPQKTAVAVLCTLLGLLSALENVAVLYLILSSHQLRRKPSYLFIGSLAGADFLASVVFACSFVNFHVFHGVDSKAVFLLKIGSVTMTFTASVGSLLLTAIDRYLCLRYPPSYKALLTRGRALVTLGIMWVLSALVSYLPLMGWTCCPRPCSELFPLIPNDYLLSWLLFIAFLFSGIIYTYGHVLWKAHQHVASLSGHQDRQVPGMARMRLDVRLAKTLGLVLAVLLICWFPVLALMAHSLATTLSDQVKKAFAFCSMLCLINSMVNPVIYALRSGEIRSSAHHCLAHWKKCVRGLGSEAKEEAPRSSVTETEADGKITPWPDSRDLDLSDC
Sequence of Cannabinoid receptor 1 (P21554 whole entry): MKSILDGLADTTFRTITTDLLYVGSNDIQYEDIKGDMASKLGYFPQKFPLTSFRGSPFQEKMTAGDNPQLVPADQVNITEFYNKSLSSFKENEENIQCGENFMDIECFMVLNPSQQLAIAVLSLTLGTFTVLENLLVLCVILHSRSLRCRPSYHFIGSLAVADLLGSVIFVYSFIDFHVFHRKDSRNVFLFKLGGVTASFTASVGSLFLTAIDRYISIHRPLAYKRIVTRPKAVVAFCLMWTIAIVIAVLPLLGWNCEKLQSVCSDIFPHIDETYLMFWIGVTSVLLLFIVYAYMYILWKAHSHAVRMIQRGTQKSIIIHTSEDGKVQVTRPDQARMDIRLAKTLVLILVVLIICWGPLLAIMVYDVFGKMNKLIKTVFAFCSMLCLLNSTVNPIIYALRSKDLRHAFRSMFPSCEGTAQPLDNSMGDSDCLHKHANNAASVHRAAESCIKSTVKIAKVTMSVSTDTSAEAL

SMILES	Ki (Cannabinoid receptor 1)	IC50 [1]	Activity (Mus musculus [2])	Activity (Mus musculus [3])	IC50 (Monoglyceride lipase)	IC50 [4]	Ki (Cannabinoid receptor 2)	Activity (Mus musculus [5])	Activity (Mus musculus [6])	IC50 [7]
Cc1c(Br)cc(C(=O)NC2CCCCCC2)c(=O)n1Cc1ccc(F)cc1	2.9 nM	> 10000 nM	Active	Active	> 10 µM	5.9 µM	1.5 nM	Active	Active	> 10 µM
COc1ccc(-c2cc(C(=O)NC3CCCCCC3)c(=O)n(Cc3ccc(F)cc3)c2C)cc1	9.8 nM	530 nM	inactive	inactive	> 10 µM	2 µM	26.2 nM	inactive	inactive	> 10 µM
